Reference: ChEMBL document CHEMBL3739259, “Defining Key Structural Determinants for the Pro-osteogenic Activity of Flavonoids” (J Nat Prod, 2015)
Activity calls are given as the source filed them. The calls are words filed in the database; no cut-off is given here.

Tests used:
[1] = Cytotoxicity against human MSC assessed as cell viability at 1 uM treated for 6 days measured on day 7 by alamar blue assay (reference value: 96 to 101%); details: MSC cells, read-out: Activity
[2] = Cytotoxicity against human MSC assessed as cell viability at 10 uM treated for 3 days measured on day 4 by alamar blue assay (reference value: 97 to 100%); details: MSC cells, read-out: Activity
MSC [3] = assay: (§1) Induction of osteogenic differentiation in human MSC assessed as increase in ALP activity at 10 uM using p-NPP as substrate after 9 days by colorimetric method relative to control; format: functional
Summary of the method: (§2)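 ALP read on day 9 in passage-3 bone-marrow hMSCs cultured at high density in Os.D medium. Compound (1, 5 or 10 μM, 0.1% v/v DMSO final) was re-applied on days 0, 3 and 6. Colorimetric p-nitrophenyl phosphate method, normalised to time and cell number (pNP/min/20,000 cells). Expressed as % of untreated control; three independent triplicate experiments; one-way ANOVA versus vehicle.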

[4] = Cytotoxicity against human MSC assessed as cell viability at 5 uM measured on day 1 by alamar blue assay (reference value: 97 to 101%); details: MSC cells, read-out: Activity
[5] = Cytotoxicity against human MSC assessed as cell viability at 10 uM measured on day 1 by alamar blue assay (reference value: 97 to 101%); details: MSC cells, read-out: Activity
[6] = Cytotoxicity against human MSC assessed as cell viability at 1 uM treated for 3 days measured on day 4 by alamar blue assay (reference value: 97 to 100%); details: MSC cells, read-out: Activity
[7] = Cytotoxicity against human MSC assessed as decrease in cell number at 1 to 10 uM after 9 days by methylene blue staining based microscopy relative to control; details: 216 h
Summary of the method: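 Passage-3 bone-marrow hMSCs, high density in Os.D medium, dosed with 1, 5 or 10 μM compound (0.1% v/v DMSO final) on days 0, 3 and 6 with medium changes. Cell number measured on day 9 by methylene blue proliferation assay. Expressed as % of untreated control; three independent triplicate experiments, mean ± SEM, one-way ANOVA versus vehicle.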

[8] = Cytotoxicity against human MSC assessed as cell viability at 5 uM treated for 3 days measured on day 4 by alamar blue assay (reference value: 97 to 100%); details: MSC cells, read-out: Activity
[9] = Cytotoxicity against human MSC assessed as cell viability at 10 uM treated for 6 days measured on day 7 by alamar blue assay (reference value: 96 to 101%); details: MSC cells, read-out: Activity
MSC [10] = assay: (§3) Induction of osteogenic differentiation in human MSC assessed as increase in ALP activity at 5 uM using p-NPP as substrate after 9 days by colorimetric method relative to control; format: functional; summary of the method: as §2
MSC [11] = assay: Induction of osteogenic differentiation in human MSC assessed as increase in ALP activity at 1 uM using p-NPP as substrate after 9 days by colorimetric method relative to control; format: functional; summary of the method: as §2
[12] = Cytotoxicity against human MSC assessed as cell viability at 1 uM measured on day 1 by alamar blue assay (reference value: 97 to 101%); details: MSC cells, read-out: Activity
[13] = Cytotoxicity against human MSC assessed as cell viability at 5 uM treated for 6 days measured on day 7 by alamar blue assay (reference value: 96 to 101%); details: MSC cells, read-out: Activity
[14] = as §1; format: functional; summary of the method: as §2
MSC [15] = assay: Induction of osteogenic differentiation in human MSC assessed as increase in ALP activity using p-NPP as substrate after 9 days by colorimetric method; format: functional; summary of the method: as §2
[16] = as §3; format: functional; summary of the method: as §2
[17] = Decrease in ALP activity in human MSC using p-NPP as substrate at 10 uM after 9 days by colorimetric method relative to control; format: functional
Summary of the method: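 Passage-3 bone-marrow hMSCs from healthy donors, cultured at high density in osteogenic (Os.D) medium; compound given at days 0, 3 and 6 with media change every 3 days, final 0.1% (v/v) DMSO; vehicle, 50 nM calcitriol and untreated controls. Day-9 ALP by para-nitrophenyl phosphate colorimetry, normalised to time and cell number (methylene blue); % of untreated control, 3 independent triplicate experiments ± SEM.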

SMILES | viability at 144 h, 1 µM [1] [%] | viability at 72 h, 10 µM [2] [%] | Activity (MSC [3]) | viability at 1 day, 5 µM [4] [%] | viability at 1 day, 10 µM [5] [%] | viability at 72 h, 1 µM [6] [%] | Activity [7] | viability at 72 h, 5 µM [8] [%] | viability at 144 h, 10 µM [9] [%] | Activity (MSC [10]) | Activity (MSC [11]) | viability at 1 day, 1 µM [12] [%] | viability at 144 h, 5 µM [13] [%] | fold change (FC) [14] | Activity (MSC [15]) | fold change (FC) [16] | fold change (FC) [17]
O=c1cc(-c2ccccc2)oc2ccccc12 [FLAVONE] | 100 | 92 | inactive | 103 | 106 | 93 | Toxic | 93 | 98 | inactive | inactive | 102 | 102 | – | – | – | –
O=c1c(O)c(-c2ccccc2)oc2cc(O)cc(O)c12 [GALANGIN] | 99 | 91 | – | 105 | 104 | 94 | – | 91 | 97 | – | inactive | 105 | 97 | 1.32 | Dose-dependent effect | 1.52 | –
COc1cc(-c2oc3cc(O)cc(O)c3c(=O)c2O)ccc1O [ISORHAMNETIN] | 98 | 91 | – | 107 | 108 | 93 | Toxic | 92 | 97 | – | inactive | 105 | 100 | 1.32 | – | 1.52 | –
O=c1cc(-c2ccc(O)c(O)c2)oc2cc(O)cc(O)c12 [LUTEOLIN] | 97 | 94 | – | 96 | 93 | 99 | Toxic | 96 | 96 | – | inactive | 100 | 94 | – | – | – | 0.59
O=C1C[C@@H](c2ccc(O)cc2)Oc2cc(O)cc(O)c21 [NARINGENIN] | 100 | 106 | – | 105 | 105 | 101 | – | 104 | 103 | inactive | inactive | 104 | 102 | 1.53 | – | – | –
O=C(CCc1ccc(O)cc1)c1c(O)cc(O)cc1O [PHLORETIN] | 97 | 95 | inactive | 105 | 106 | 93 | – | 93 | 100 | inactive | inactive | 106 | 98 | – | – | – | –
O=c1c(O)c(-c2ccc(O)c(O)c2)oc2cc(O)cc(O)c12 [QUERCETIN] | 103 | 101 | – | 100 | 89 | 98 | Toxic | 100 | 101 | – | inactive | 101 | 104 | 1.32 | – | 1.52 | –
Oc1ccc(/C=C/c2cc(O)cc(O)c2)cc1 [RESVERATROL] | 96 | 100 | inactive | 101 | 98 | 100 | Toxic | 100 | 97 | inactive | inactive | 99 | 97 | – | – | – | –
COc1ccc(-c2oc3cc(O)cc(O)c3c(=O)c2O)cc1O [TAMARIXETIN] | 94 | 93 | – | 102 | 102 | 97 | Toxic | 97 | 93 | – | inactive | 105 | 96 | 1.32 | Dose-dependent effect | 1.52 | –
